Data reported in ChEMBL document CHEMBL1250434, “A novel achiral seco-cyclopropylpyrido[e]indolone (CPyI) analog of CC-1065 and the duocarmycins: synthesis, DNA interactions, in vivo anticancer and anti-parasitic evaluation” (Bioorg Med Chem, 2010).

Tested on: L1210
Assay: Cytotoxicity against mouse L1210 cells after 3 days by MTT assay
Type: functional, cell-based
Settings: L1210, 72 h
Summary of the method: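 Murine tumour cells under continuous drug exposure for 3 days. Growth inhibition measured by MTT assay. IC50 is the concentration inhibiting growth by 50%.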

COc1c(O)c2c(c3cc(C(=O)N4CCc5c4c(O)c(OC)c4[nH]c(C(=O)N6C[C@H]7C[C@@]78C6=CC(=O)c6[nH]cc(C)c68)cc54)[nH]c13)CCN2C(N)=O [(+)-CC-1065]
IC50: 0.03 nM
